Like-named read-outs stand apart in the source and are kept apart here. Marks after values point to notes of the source that are not given here.
Legend:
HT-1080 xenografts = details: ref [19], cited from earlier work
MMP-7 = details: ref [37]; cited from earlier work
albumin = details: ref [26]; cited from earlier work
MMP-9 [1] = target: T1, MMP-9 (Homo sapiens, UniProt P14780); details: ref [23]; cited from earlier work
[2] = system: gelatinases (MMP-2 and MMP-9) versus other MMP family members; details: ref [23], [24]; cited from earlier work
[3] = ref [23]; cited from earlier work
MMP-2 [4] = target: T2, MMP-2 (Homo sapiens, UniProt P08253); details: ref [23]; cited from earlier work
T2 sequence (P08253 110-660): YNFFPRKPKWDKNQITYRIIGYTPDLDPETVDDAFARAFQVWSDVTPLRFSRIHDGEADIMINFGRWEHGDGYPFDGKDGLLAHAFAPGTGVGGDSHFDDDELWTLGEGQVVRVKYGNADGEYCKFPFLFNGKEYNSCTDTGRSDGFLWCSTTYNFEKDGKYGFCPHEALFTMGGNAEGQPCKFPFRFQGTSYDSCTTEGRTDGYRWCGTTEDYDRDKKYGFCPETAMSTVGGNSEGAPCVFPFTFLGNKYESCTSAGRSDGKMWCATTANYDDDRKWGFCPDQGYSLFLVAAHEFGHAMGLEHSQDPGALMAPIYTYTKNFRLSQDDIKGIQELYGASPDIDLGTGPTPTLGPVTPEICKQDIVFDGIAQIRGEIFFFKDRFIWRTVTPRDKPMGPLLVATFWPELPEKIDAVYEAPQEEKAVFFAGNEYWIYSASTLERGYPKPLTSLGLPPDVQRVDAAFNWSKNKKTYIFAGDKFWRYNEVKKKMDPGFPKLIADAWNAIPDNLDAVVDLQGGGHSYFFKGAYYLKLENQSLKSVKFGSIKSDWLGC

[5] = Fluorescence quenching efficiency, intact vs completely hydrolyzed; assay type: physicochemical; details: from variable temperature absorbance spectra and variable temperature fluorescence melting curves
MMP-2 [6] = target: T2, MMP-2; test: Enzyme kinetics; assay type: biochemical; details: λexcitation = 780 nm, λemission = 810 nm; for kcat: Michaelis-Menten; for Km: ± standard error of the mean
MMP-9 [7] = target: T1, MMP-9; test: Enzyme kinetics; assay type: biochemical; details: λexcitation = 780 nm, λemission = 810 nm; for kcat: Michaelis-Menten; for Km: ± standard error of the mean
[8] = Triple-helix melting temperature; assay type: physicochemical; details: from fluorescence melting curves; Table 1
[9] = system: gelatinases (MMP-2 and MMP-9) versus other MMP family members; test: Substrate selectivity for gelatinases within the MMP family; assay type: biochemical; details: authors' summary statement
[10] = Variable temperature absorbance spectra; assay type: physicochemical; details: room temperature, PBS
Method in brief: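 Dye-labelled triple-helical peptide conjugates in PBS; absorbance spectra recorded across a range of temperatures. Quenching efficiency was derived from these spectra together with variable-temperature fluorescence melting curves.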

[11] = system: HT-1080 xenografted tumors (gelatinase activity); test: FMT imaging of mice bearing HT-1080 fibrosarcoma xenografts; details: 2 nmol i.v.

T1 sequence (P14780 94-707): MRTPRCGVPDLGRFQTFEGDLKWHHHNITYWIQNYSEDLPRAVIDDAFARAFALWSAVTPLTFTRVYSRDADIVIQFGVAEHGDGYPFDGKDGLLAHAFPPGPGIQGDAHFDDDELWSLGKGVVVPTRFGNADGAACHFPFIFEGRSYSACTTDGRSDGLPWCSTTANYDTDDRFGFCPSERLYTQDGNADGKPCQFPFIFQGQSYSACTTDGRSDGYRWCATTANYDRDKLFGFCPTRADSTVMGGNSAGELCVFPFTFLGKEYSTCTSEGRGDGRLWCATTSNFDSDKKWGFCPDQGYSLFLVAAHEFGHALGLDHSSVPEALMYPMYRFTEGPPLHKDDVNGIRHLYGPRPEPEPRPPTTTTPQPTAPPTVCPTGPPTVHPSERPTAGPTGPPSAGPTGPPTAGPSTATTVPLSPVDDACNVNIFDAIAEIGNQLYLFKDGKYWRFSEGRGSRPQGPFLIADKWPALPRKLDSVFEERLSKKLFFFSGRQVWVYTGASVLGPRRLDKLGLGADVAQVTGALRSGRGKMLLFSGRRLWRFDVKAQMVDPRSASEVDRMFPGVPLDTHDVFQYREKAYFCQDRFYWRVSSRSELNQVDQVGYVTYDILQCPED

CC1(C)SCCN(S(=O)(=O)c2ccc(Oc3ccncc3)cc2)[C@H]1C(=O)NO [Prinomastat, reference compound]
reduction of tumor-associated fluorescence on co-administration (HT-1080 xenografts; with MMPSense, HT-1080 xenografts): 2.5 fold
Ki (MMP-7): 54 nM

CC1(C)C(/C=C/C=C/C=C/C=C2/N(CCC(=O)O)c3ccc4ccccc4c3C2(C)C)=[N+](CCC(=O)O)c2ccc3ccccc3c21.[Br-] [cypate]
binding affinity to albumin (albumin): good binding affinity

(GPO)5GPK(Mca)GPPG~VVGEK(Dnp)GEN(GPO)5-NH2 [fTHP]
Km (MMP-9 [1]): 8.1 µM
kcat (MMP-9 [1]): 0.044 s⁻¹
kcat/KM (MMP-9 [1]): 5.4 × 10^3 s^−1M^−1
kcat/KM for gelatinases relative to other MMP family members [2]: more than 10 fold
TM [3]: 45.0 °C
Km (MMP-2 [4]): 4.4 µM
kcat (MMP-2 [4]): 0.061 s⁻¹
kcat/KM (MMP-2 [4]): 14 × 10^3 s^−1M^−1

(GPO)5GPKGPPG~VVGEK(PEG2-cypate)GEQ(GPO)5 [cypate3-(PEG)2-THP]
quenching efficiency, comparison with and without PEG spacer [5]: similar
kcat/KM (MMP-2 [6]): 9100 M⁻¹ s⁻¹
kcat (MMP-2 [6]): 0.099 s⁻¹
kcat/KM (MMP-2 [6]; Table 1): 9.1 × 10^3 s^−1M^−1
Km (MMP-2 [6]): 10.9 µM
kcat/KM (MMP-9 [7]): 9100 M⁻¹ s⁻¹
kcat (MMP-9 [7]): 0.202 s⁻¹
kcat/KM (MMP-9 [7]; Table 1): 9.1 × 10^3 s^−1M^−1
Km (MMP-9 [7]): 22.2 µM
TM [8]: 45.5^b °C

(GPO)5GPKGPPG~VVGEK(cypate)GEQ(GPO)5 [cypate3-THP]
quenching efficiency, comparison with and without PEG spacer [5]: similar
selectivity of hydrolysis [9]: efficiently hydrolyzed selectively by MMP-2 and -9
additional absorption peak (aggregate) [10]: 710 nm
main absorption peak [10]: 780 nm
aggregation ([10]; 300 nM, up to 1.5 μM): significant intramolecular H-aggregation
average tumor to background ratio ([11]; 4 hours post-injection, n = 3): 10.2
clearance of fluorescence ([11]; after 24 h): slowly cleared from most tissues after 24 h
time of peak normalized fluorescence intensity ([11]; post-injection, n = 3): 4 h
fluorescence enhancement within the tumor ([11]; abstract): significant fluorescence enhancement within the tumor
normalized tumor fluorescence intensity ([11]; pmol cypate/mm^3 tumor volume, 1 hour post-injection, n = 3): relatively low
kcat/KM (MMP-2 [6]): 6800 M⁻¹ s⁻¹
kcat (MMP-2 [6]): 0.056 s⁻¹
kcat/KM (MMP-2 [6]; Table 1): 6.8 × 10^3 s^−1M^−1
Km (MMP-2 [6]): 8.19 µM
kcat/KM (MMP-9 [7]): 6400 M⁻¹ s⁻¹
kcat (MMP-9 [7]): 0.142 s⁻¹
kcat/KM (MMP-9 [7]; Table 1): 6.4 × 10^3 s^−1M^−1
Km (MMP-9 [7]): 22.3 µM
TM [8]: 50.5^b °C

PLGVR [MMPSense]
visualization of HT-1080 xenografts (HT-1080 xenografts; NIR reflectance imaging): enabled the visualization of the HT-1080 xenografts
